The results in this text go back to ChEMBL document CHEMBL1144053, “Six triterpenoid saponins from Mmaesa laxiflora” (J Nat Prod, 1999).

Calls of active or inactive are those of the source. No cut-off for these calls is given here.

Test [1] is described as follows: Inhibition of tubulin polymerization at 10 mg/mL by tubulin assembly assay. Further details: scale not given: the % may be the effect or the level left. A digest of the protocol:
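Test compound added to cold (6 °C) tubulin solution; assembly started by shifting the temperature from 6 to 37 °C. Turbidity followed over time, with polymerization rate taken from the slope of the turbidity increase.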

The subject of a further test is A549. Kind of test: Cytotoxicity against human A549 cells by MTT assay. Type of test: functional, cell-based. In outline: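 A-549 cells from NCI; standard MTT-based colorimetric cytotoxicity assay.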
The nature of test [2]: Inhibition of tubulin polymerization at 1 ug/mL by tubulin assembly assay. On the set-up: scale not given: the % may be the effect or the level left. In outline:
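Compound added to cold (6 °C) tubulin solution; assembly started by a temperature shift from 6 to 37 °C. Turbidity followed over time, with polymerization rate taken as the slope of the turbidity increase.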

The molecule `CCC/C=C\C(=O)O[C@H]1CC(C)(C)C[C@H]2C3=CC[C@@H]4[C@@]5(C)CC[C@H](O[C@@H]6O[C@H](C(=O)O)[C@@H](O)[C@H](O[C@@H]7O[C@H](CO)[C@H](O)[C@H](O)[C@H]7O[C@@H]7O[C@@H](C)[C@H](O)[C@@H](O)[C@H]7O[C@@H]7O[C@@H](C)[C@H](O)[C@@H](O)[C@H]7O)[C@H]6O[C@@H]6O[C@H](CO)[C@H](O)[C@H](O)[C@H]6O)C(C)(C)[C@@H]5CC[C@@]4(C)[C@]3(C)C[C@@H](O)[C@@]12CO` returned an Activity in test [1] of 41%. Also, the outcome in the test on A549 was inactive.
As for `COc1cc2c(c(OC)c1OC)-c1ccc(OC)c(=O)cc1[C@@H](NC(C)=O)CC2`, the Activity in test [2] stood at 50%.
In turn, `C/C=C(\C)C(=O)O[C@H]1CC(C)(C)C[C@H]2C3=CC[C@@H]4[C@@]5(C)CC[C@H](O[C@@H]6O[C@H](C(=O)O)[C@@H](O)[C@H](O[C@@H]7O[C@H](CO)[C@H](O)[C@H](O)[C@H]7O[C@@H]7O[C@@H](C)[C@H](O)[C@@H](O)[C@H]7O[C@@H]7O[C@@H](C)[C@H](O)[C@@H](O)[C@H]7O)[C@H]6O[C@@H]6O[C@H](CO)[C@@H](O)[C@H](O)[C@H]6O)C(C)(C)[C@@H]5CC[C@@]4(C)[C@]3(C)C[C@@H](OC(C)=O)[C@@]12CO` had an Activity in test [1] of 41%. Moreover, in the test with A549, the outcome was inactive.
With `C/C=C(\C)C(=O)O[C@H]1CC(C)(C)C[C@H]2C3=CC[C@@H]4[C@@]5(C)CC[C@H](O[C@@H]6O[C@H](C(=O)O)[C@@H](O)[C@H](O[C@@H]7O[C@H](CO)[C@H](O)[C@H](O)[C@H]7O[C@@H]7O[C@@H](C)[C@H](O)[C@@H](O)[C@H]7O[C@@H]7O[C@@H](C)[C@H](O)[C@@H](O)[C@H]7O)[C@H]6O[C@@H]6O[C@H](CO)[C@H](O)[C@H](O)[C@H]6O)C(C)(C)[C@@H]5CC[C@@]4(C)[C@]3(C)C[C@@H](OC(C)=O)[C@@]12CO`, in test [1], the Activity is 41%. Moreover, the outcome in the test with A549 was inactive.
As for `C/C=C(\C)C(=O)O[C@H]1CC(C)(C)C[C@H]2C3=CC[C@@H]4[C@@]5(C)CC[C@H](O[C@@H]6O[C@H](C(=O)O)[C@@H](O)[C@H](O[C@@H]7O[C@H](CO)[C@H](O)[C@H](O)[C@H]7O[C@@H]7O[C@@H](C)[C@H](O)[C@@H](O)[C@H]7O[C@@H]7O[C@@H](C)[C@H](O)[C@@H](O)[C@H]7O)[C@H]6O[C@@H]6O[C@H](CO)[C@H](O)[C@H](O)[C@H]6O)C(C)(C)[C@@H]5CC[C@@]4(C)[C@]3(C)C[C@@H](O)[C@@]12CO`, the Activity in test [1] is 41%. Also, the outcome in the test with A549 was inactive.
As for `CCC/C=C\C(=O)O[C@H]1CC(C)(C)C[C@H]2C3=CC[C@@H]4[C@@]5(C)CC[C@H](O[C@@H]6O[C@H](C(=O)O)[C@@H](O)[C@H](O[C@@H]7O[C@H](CO)[C@H](O)[C@H](O)[C@H]7O[C@@H]7O[C@@H](C)[C@H](O)[C@@H](O)[C@H]7O[C@@H]7O[C@@H](C)[C@H](O)[C@@H](O)[C@H]7O)[C@H]6O[C@@H]6O[C@H](CO)[C@@H](O)[C@H](O)[C@H]6O)C(C)(C)[C@@H]5CC[C@@]4(C)[C@]3(C)C[C@@H](O)[C@@]12CO`, the Activity in test [1] worked out at 41%. In the test on A549, the result was inactive.
On the same counts, the results for `C/C=C(\C)C(=O)O[C@H]1CC(C)(C)C[C@H]2C3=CC[C@@H]4[C@@]5(C)CC[C@H](O[C@@H]6O[C@H](C(=O)O)[C@@H](O)[C@H](O[C@@H]7O[C@H](CO)[C@H](O)[C@H](O)[C@H]7O[C@@H]7O[C@@H](C)[C@H](O)[C@@H](O)[C@H]7O[C@@H]7O[C@@H](C)[C@H](O)[C@@H](O)[C@H]7O)[C@H]6O[C@@H]6O[C@H](CO)[C@@H](O)[C@H](O)[C@H]6O)C(C)(C)[C@@H]5CC[C@@]4(C)[C@]3(C)C[C@@H](O)[C@@]12CO` are 41% and “inactive”.
